From ChEMBL document CHEMBL1777703, “Synthesis and Biological Evaluation of Muraymycin Analogues Active against Anti-Drug-Resistant Bacteria” (ACS Med Chem Lett, 2010)
Values after ≈ are worked out from the molar mass of the structure shown.

Experiments:
[1] = test system: Enterococcus faecium; assay: Antibacterial activity against Enterococcus faecium ATCC 19434 after 20 hrs by broth microdilution method; assay type: functional; settings: ATCC 19434, 20 h
Outline: (§1)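 MIC by broth microdilution following NCCLS guidance in cation-adjusted Mueller-Hinton broth. Compounds tested as serial 2-fold dilutions, tested up to 64 μg/mL. Each well inoculated with 5 × 10^4 CFU of the strain in 0.1 mL. Incubation at 35 °C for 20 h, after which the MIC was scored.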

[2] = test system: Enterococcus faecalis; assay: Antibacterial activity against vancomycin-resistant Enterococcus faecalis SR7914 after 20 hrs by broth microdilution method; assay type: functional; settings: SR7914, 20 h; outline: as §1
[3] = test system: Staphylococcus aureus; assay: Antibacterial activity against methicillin-resistant Staphylococcus aureus SR3637 after 20 hrs by broth microdilution method; assay type: functional; settings: SR3637, 20 h; outline: as §1
[4] = test system: Enterococcus faecium; assay: Antibacterial activity against vancomycin-resistant Enterococcus faecium SR7917 after 20 hrs by broth microdilution method; assay type: functional; settings: SR7917, 20 h; outline: as §1
[5] = biological target: T1, Phospho-N-acetylmuramoyl-pentapeptide-transferase (Bacillus subtilis (strain 168), UniProt Q03521); assay: Inhibition of purified Bacillus subtilis MraY assessed as incorporation of MurNAc-[14C]pentapeptide into lipid 1 after 30 mins
T1 sequence (Q03521 whole entry): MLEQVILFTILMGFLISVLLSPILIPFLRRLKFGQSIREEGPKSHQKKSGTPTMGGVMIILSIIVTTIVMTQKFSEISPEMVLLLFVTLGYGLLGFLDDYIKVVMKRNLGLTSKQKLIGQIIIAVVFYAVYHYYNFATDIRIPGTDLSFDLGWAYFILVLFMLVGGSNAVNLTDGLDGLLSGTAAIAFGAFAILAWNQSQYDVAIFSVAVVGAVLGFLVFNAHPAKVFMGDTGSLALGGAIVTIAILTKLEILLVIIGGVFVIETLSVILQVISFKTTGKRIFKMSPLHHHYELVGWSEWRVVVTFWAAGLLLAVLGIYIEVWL
Outline: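 Purified B. subtilis MraY. Final mix: 100 mM Tris-HCl pH 7.5, 40 mM MgCl2, 1.1 mM C55-P, 250 mM NaCl, 0.25 mM UDP-MurNAc-[14C]pentapeptide (337 Bq), 8.4 mM N-lauroyl sarcosine. Incubated 30 min at 37 °C. Substrate and lipid I separated by silica TLC and quantified by radioactivity scanning. IC50 calculated relative to an inhibitor-free control.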

[6] = test system: Enterococcus faecalis; assay: Antibacterial activity against Enterococcus faecalis ATCC 29212 after 20 hrs by broth microdilution method; assay type: functional; settings: ATCC 29212, 20 h
Outline: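 MIC by NCCLS broth microdilution in cation-adjusted Mueller-Hinton broth with serial 2-fold compound dilutions. Inoculum 5 × 10^4 CFU per strain in 0.1 mL. Incubated 35 °C for 20 h before scoring.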

[7] = test system: Staphylococcus aureus; assay: Antibacterial activity against methicillin-susceptible Staphylococcus aureus ATCC 29213 after 20 hrs by broth microdilution method; assay type: functional; settings: ATCC 29213, 20 h; outline: as §1
[8] = test system: HepG2; assay: Cytotoxicity against human HepG2 cells after 48 hrs by WST-8 assay; assay type: cell-based; settings: hepg2, 48 h

Row | Compound | MIC [1] [mg/L] | MIC [2] [mg/L] | MIC [3] [mg/L] | MIC [4] [mg/L] | IC50 [5] [µM] | MIC [6] [mg/L] | MIC [7] [mg/L] | Activity [8]
1 | CCCCCCCCCCCCN[C@H](C(=O)O)[C@H](O[C@@H]1O[C@H](CN)[C@@H](O)[C@H]1O)[C@H]1O[C@@H](n2ccc(=O)[nH]c2=O)[C@H](O)[C@@H]1O | 64 (≈ 104 µM) | 64 (≈ 104 µM) | > 64 | 64 (≈ 104 µM) | 5 | 32 (≈ 51.9 µM) | > 64 | –
2 | CC(C)[C@H](NC(=O)N[C@H](C(=O)N[C@@H](CCCCCCCc1ccc(-c2ccccc2)cc1)C(=O)NCCCN[C@H](C(=O)O)[C@H](O[C@@H]1O[C@H](CN)[C@@H](O)[C@H]1O)C1O[C@@H](n2ccc(=O)[nH]c2=O)[C@H](O)[C@@H]1O)[C@@H]1CCNC(=N)N1)C(=O)O (single isomer, unassigned) | 4 (≈ 3.6 µM) | 16 (≈ 14.4 µM) | 4 (≈ 3.6 µM) | 8 (≈ 7.21 µM) | – | 4 (≈ 3.6 µM) | 4 (≈ 3.6 µM) | Non-toxic
3 | CCCCOc1ccc(-c2ccc(CC[C@@H](NC(=O)[C@@H](NC(=O)N[C@H](C(=O)O)C(C)C)[C@@H]3CCNC(=N)N3)C(=O)NCCCN[C@H](C(=O)O)[C@H](O[C@@H]3O[C@H](CN)[C@@H](O)[C@H]3O)C3O[C@@H](n4ccc(=O)[nH]c4=O)[C@H](O)[C@@H]3O)cc2)cc1 (single isomer, unassigned) | 4 (≈ 3.6 µM) | 64 (≈ 57.5 µM) | 64 (≈ 57.5 µM) | 8 (≈ 7.19 µM) | – | 32 (≈ 28.8 µM) | 64 (≈ 57.5 µM) | Non-toxic
4 | CCCCCCOc1ccc(-c2ccc([C@H](NC(=O)[C@@H](NC(=O)N[C@H](C(=O)O)C(C)C)[C@@H]3CCNC(=N)N3)C(=O)NCCCN[C@H](C(=O)O)[C@H](O[C@@H]3O[C@H](CN)[C@@H](O)[C@H]3O)C3O[C@@H](n4ccc(=O)[nH]c4=O)[C@H](O)[C@@H]3O)cc2)cc1 (single isomer, unassigned) | 4 (≈ 3.6 µM) | 8 (≈ 7.19 µM) | 8 (≈ 7.19 µM) | 4 (≈ 3.6 µM) | – | 8 (≈ 7.19 µM) | 4 (≈ 3.6 µM) | Non-toxic
5 | CCCCCCOc1ccc(-c2ccc([C@@H](NC(=O)[C@@H](NC(=O)N[C@H](C(=O)O)C(C)C)[C@@H]3CCNC(=N)N3)C(=O)NCCCN[C@H](C(=O)O)[C@H](O[C@@H]3O[C@H](CN)[C@@H](O)[C@H]3O)C3O[C@@H](n4ccc(=O)[nH]c4=O)[C@H](O)[C@@H]3O)cc2)cc1 (single isomer, unassigned) | 4 (≈ 3.6 µM) | 16 (≈ 14.4 µM) | 16 (≈ 14.4 µM) | 8 (≈ 7.19 µM) | – | 16 (≈ 14.4 µM) | 16 (≈ 14.4 µM) | Non-toxic
6 | CC(C)C[C@@H](NC(=O)[C@@H](NC(=O)N[C@H](C(=O)O)C(C)C)[C@@H]1CCN=C(N)N1)C(=O)NCCCN[C@H](C(=O)O)[C@H](O[C@@H]1O[C@H](CN)[C@@H](O)[C@H]1O)C1O[C@@H](n2ccc(=O)[nH]c2=O)[C@H](O)[C@@H]1O (single isomer, unassigned) | > 64 | > 64 | > 64 | > 64 | 0.09 | > 64 | > 64 | –
7 | CCCCCCCCCCCCCCC[C@H](NC(=O)[C@@H](NC(=O)N[C@H](C(=O)O)C(C)C)[C@@H]1CCN=C(N)N1)C(=O)NCCCN[C@H](C(=O)O)[C@H](O[C@@H]1O[C@H](CN)[C@@H](O)[C@H]1O)C1O[C@@H](n2ccc(=O)[nH]c2=O)[C@H](O)[C@@H]1O (single isomer, unassigned) | 4 (≈ 3.74 µM) | 4 (≈ 3.74 µM) | 4 (≈ 3.74 µM) | 2 (≈ 1.87 µM) | 0.33 | 4 (≈ 3.74 µM) | 2 (≈ 1.87 µM) | Non-toxic
8 | CCCCCCCCCCCCCCC[C@@H](NC(=O)[C@@H](NC(=O)N[C@H](C(=O)O)C(C)C)[C@@H]1CCN=C(N)N1)C(=O)NCCCN[C@H](C(=O)O)[C@H](O[C@@H]1O[C@H](CN)[C@@H](O)[C@H]1O)C1O[C@@H](n2ccc(=O)[nH]c2=O)[C@H](O)[C@@H]1O (single isomer, unassigned) | 0.5 (≈ 0.467 µM) | 4 (≈ 3.74 µM) | 4 (≈ 3.74 µM) | 0.25 (≈ 0.234 µM) | 0.74 | 2 (≈ 1.87 µM) | 2 (≈ 1.87 µM) | Non-toxic
9 | CC(C)[C@H](NC(=O)N[C@H](C(=O)N[C@H](CCCCCCCc1ccc(-c2ccccc2)cc1)C(=O)NCCCN[C@H](C(=O)O)[C@H](O[C@@H]1O[C@H](CN)[C@@H](O)[C@H]1O)C1O[C@@H](n2ccc(=O)[nH]c2=O)[C@H](O)[C@@H]1O)[C@@H]1CCNC(=N)N1)C(=O)O (single isomer, unassigned) | 4 (≈ 3.6 µM) | 16 (≈ 14.4 µM) | 16 (≈ 14.4 µM) | 4 (≈ 3.6 µM) | – | 8 (≈ 7.21 µM) | 8 (≈ 7.21 µM) | Non-toxic
10 | CCCCOc1ccc(-c2ccc(CC[C@H](NC(=O)[C@@H](NC(=O)N[C@H](C(=O)O)C(C)C)[C@@H]3CCNC(=N)N3)C(=O)NCCCN[C@H](C(=O)O)[C@H](O[C@@H]3O[C@H](CN)[C@@H](O)[C@H]3O)C3O[C@@H](n4ccc(=O)[nH]c4=O)[C@H](O)[C@@H]3O)cc2)cc1 (single isomer, unassigned) | 16 (≈ 14.4 µM) | 64 (≈ 57.5 µM) | 32 (≈ 28.8 µM) | 32 (≈ 28.8 µM) | – | 16 (≈ 14.4 µM) | 16 (≈ 14.4 µM) | Non-toxic
11 | CC(C)C[C@H](NC(=O)[C@@H](NC(=O)N[C@H](C(=O)O)C(C)C)[C@@H]1CCNC(=N)N1)C(=O)NCCCN[C@H](C(=O)O)[C@H](O[C@@H]1O[C@H](CN)[C@@H](O)[C@H]1O)[C@H]1O[C@@H](n2ccc(=O)[nH]c2=O)[C@H](O)[C@@H]1O [MURAMYCIN D2] | > 64 | > 64 | > 64 | > 64 | 0.01 | > 64 | > 64 | –
12 | CN[C@H](CC(C)C)C(=O)N[C@H]1C(=O)N[C@@H](CC(N)=O)C(=O)N[C@H]2C(=O)N[C@H]3C(=O)N[C@H](C(=O)N[C@H](C(=O)O)c4cc(O)cc(O)c4-c4cc3ccc4O)[C@H](O)c3ccc(c(Cl)c3)Oc3cc2cc(c3O[C@@H]2O[C@H](CO)[C@@H](O)[C@H](O)[C@H]2O[C@H]2C[C@](C)(N)[C@H](O)[C@H](C)O2)Oc2ccc(cc2Cl)[C@H]1O [VANCOMYCIN] | – | > 64 | – | > 64 | – | 1 (≈ 0.69 µM) | – | –
